Data: ChEMBL document CHEMBL1156077, “Piperazinyl-glutamate-pyrimidines as potent P2Y12 antagonists for inhibition of platelet aggregation” (Bioorg Med Chem Lett, 2009)

Tests used:
[1] = Selectivity for human P2Y12 receptor over P2Y1
[2] = target: T1, P2Y purinoceptor 12 (Homo sapiens, UniProt Q9H244); assay: Binding affinity at human recombinant P2Y12 receptor expressed in CHO cells by radioligand binding assay; format: cell-based
In short: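 Washed membranes from CHO cells transfected with synthetic human P2Y12 gene. Compounds as 7-point threefold dilutions, triplicate, 1 h at room temperature. Nonspecific binding defined with 300 nM 2-MeSADP. Filtered, washed with ice-cold Tris pH 7.4. Single-site fit; IC50 converted to Ki by Cheng–Prusoff, geometric mean of n≥2.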

[3] = Selectivity for human P2Y12 receptor over P2Y13
[4] = target: T1, P2Y purinoceptor 12; assay: Ratio of compound IC50 to AZD-6140 IC50 for P2Y12 receptor in human platelet rich plasma assessed as inhibition of ADP-induced platelet aggregation by light transmission aggregometry
In short: (§1)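 Human platelet-rich plasma was pre-incubated 5 min at 37 °C with compound across seven concentrations (10 down to 0.156). Aggregation was started with ADP (20, final) and followed by light transmission at 626 nm for 15 min at 37 °C. Duplicate concentration-response data were read at the 15-min end-point. IC50 was divided by the IC50 of AZD-6140 run on the same plate.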

[5] = target: T1, P2Y purinoceptor 12; assay: Ratio of compound IC50 to thienopyrimidine IC50 for P2Y12 receptor in human platelet rich plasma assessed as inhibition of ADP-induced platelet aggregation by light transmission aggregometry
In short: as §1, with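 “the thienopyrimidine reference” for “AZD-6140”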

T1 sequence (Q9H244 whole entry): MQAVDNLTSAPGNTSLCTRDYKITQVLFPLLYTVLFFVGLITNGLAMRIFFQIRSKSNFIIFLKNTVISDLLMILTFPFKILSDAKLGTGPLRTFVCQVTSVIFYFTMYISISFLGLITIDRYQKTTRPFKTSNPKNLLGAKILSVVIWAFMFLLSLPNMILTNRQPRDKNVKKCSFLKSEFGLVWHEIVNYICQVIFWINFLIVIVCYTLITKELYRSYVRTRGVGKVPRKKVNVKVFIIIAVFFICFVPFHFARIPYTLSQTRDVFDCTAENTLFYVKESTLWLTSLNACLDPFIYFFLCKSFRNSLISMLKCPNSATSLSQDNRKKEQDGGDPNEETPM

| fold change (FC) [1] | Ki [2] | fold change (FC) [3] | Ratio IC50 [4] | Ratio IC50 [5] | Structure (SMILES) |
| --- | --- | --- | --- | --- | --- |
| > 340 | 11 nM | > 340 | 1.6 | 0.4 | CCCCCOC(=O)N1CCN(C(=O)[C@H](CCC(=O)O)NC(=O)c2nc(-c3ccccc3)cc(N3CCC(CNCC)CC3)n2)CC1 |
| > 340 | 0.92 nM | > 340 | 1.1 | 0.2 | CCCCCOC(=O)N1CCN(C(=O)[C@H](CCC(=O)O)NC(=O)c2cc(N3CCC(CC(=O)N4CCC4)CC3)nc(-c3ccccc3)n2)CC1 |
| > 340 | 0.69 nM | > 340 | 0.5 | 0.2 | CCCCCOC(=O)N1CCN(C(=O)[C@H](CCC(=O)O)NC(=O)c2cc(N3CCC(N)CC3)nc(-c3ccccc3)n2)CC1 |
| > 340 | 3.1 nM | > 340 | 3.3 | 0.6 | CCCCCOC(=O)N1CCN(C(=O)[C@H](CCC(=O)O)NC(=O)c2cc(N3CCC(CC(=O)N(CC)CC)CC3)nc(-c3ccccc3)n2)CC1 |
| > 340 | 7.1 nM | > 340 | 5.3 | 1.2 | CCCCCOC(=O)N1CCN(C(=O)[C@H](CCC(=O)O)NC(=O)c2nc(-c3ccccc3)cc(N3CCC(OCCOC)CC3)n2)CC1 |
| > 340 | 3.6 nM | > 340 | 1.5 | 0.4 | CCCCCOC(=O)N1CCN(C(=O)[C@H](CCC(=O)O)NC(=O)c2nc(-c3ccccc3)cc(N3CCC(C(=O)N(CC)CC)CC3)n2)CC1 |
| > 340 | 3 nM | > 340 | 1.9 | 0.4 | CCCCCOC(=O)N1CCN(C(=O)[C@H](CCC(=O)O)NC(=O)c2nc(-c3ccccc3)cc(N3CCC(CCN)CC3)n2)CC1 |
| > 340 | 12 nM | > 340 | 8.3 | 1.6 | CCCCCOC(=O)N1CCN(C(=O)[C@H](CCC(=O)O)NC(=O)c2nc(-c3ccccc3)cc(N3CCN(CCOC)CC3)n2)CC1 |
| > 340 | 7.4 nM | > 340 | 2.4 | 0.4 | CCCCCOC(=O)N1CCN(C(=O)[C@H](CCC(=O)O)NC(=O)c2nc(-c3ccccc3)cc(N3CCC(N4CCCC4)CC3)n2)CC1 |
| > 340 | 29 nM | > 340 | 8.9 | 1.8 | CCCCCOC(=O)N1CCN(C(=O)[C@H](CCC(=O)O)NC(=O)c2nc(-c3ccccc3)cc(N3CCN(C(C)=O)CC3)n2)CC1 |
| > 340 | 11 nM | > 340 | 8.1 | 1.8 | CCCCCOC(=O)N1CCN(C(=O)[C@H](CCC(=O)O)NC(=O)c2nc(-c3ccccc3)cc(N3CCN(C)CC3)n2)CC1 |
| > 340 | 5.3 nM | > 340 | 0.8 | 0.2 | CCCCCOC(=O)N1CCN(C(=O)[C@H](CCC(=O)O)NC(=O)c2cc(N3CCC(OCCOC)CC3)nc(-c3ccccc3)n2)CC1 |

Continued, compound first:

| Structure (SMILES) | fold change (FC) [1] | Ki [2] | fold change (FC) [3] | Ratio IC50 [4] | Ratio IC50 [5] |
| --- | --- | --- | --- | --- | --- |
| CCCCCOC(=O)N1CCN(C(=O)[C@H](CCC(=O)O)NC(=O)c2cc(NCC3CCNC3)nc(-c3ccccc3)n2)CC1 (stereo not given in full) | > 340 | 4.1 nM | > 340 | 2.3 | 0.5 |
| CCCCCOC(=O)N1CCN(C(=O)[C@H](CCC(=O)O)NC(=O)c2cc(N3CCN(C(N)=O)CC3)nc(-c3ccccc3)n2)CC1 | > 340 | 1.2 nM | > 340 | 0.8 | 0.2 |
| CCCCCOC(=O)N1CCN(C(=O)[C@H](CCC(=O)O)NC(=O)c2cc(N3CCN(C(=O)N(C)C)CC3)nc(-c3ccccc3)n2)CC1 | > 340 | 2.9 nM | > 340 | 1.5 | 0.3 |
| CCCCCOC(=O)N1CCN(C(=O)[C@H](CCC(=O)O)NC(=O)c2cc(NCCOC)nc(-c3ccccc3)n2)CC1 | > 340 | 1.2 nM | > 340 | 2.2 | 0.5 |
| CCCCCOC(=O)N1CCN(C(=O)[C@H](CCC(=O)O)NC(=O)c2cc(N3CCC(C(=O)N4CCC4)CC3)nc(-c3ccccc3)n2)CC1 | > 340 | 0.83 nM | > 340 | 0.3 | 0.04 |
| CCCCOC(=O)N1CCN(C(=O)[C@H](CCC(=O)O)NC(=O)c2cc(N3CCC(C(=O)N(CC)CC)CC3)nc(-c3ccccc3)n2)CC1 | > 340 | 0.79 nM | > 340 | 0.6 | 0.1 |
| CCCCOC(=O)N1CCN(C(=O)[C@H](CCC(=O)O)NC(=O)c2cc(OCC3CCN(C)CC3)nc(-c3ccccc3)n2)CC1 | > 340 | 15 nM | > 340 | 3.7 | 0.9 |
| CCCCOC(=O)N1CCN(C(=O)[C@H](CCC(=O)O)NC(=O)c2cc(OCC3CCCO3)nc(-c3ccccc3)n2)CC1 (stereo not given in full) | > 340 | 55 nM | > 340 | 3.8 | 1.4 |
| CCCCOC(=O)N1CCN(C(=O)[C@H](CCC(=O)O)NC(=O)c2cc(OCC3CCNCC3)nc(-c3ccccc3)n2)CC1 | > 340 | 16 nM | > 340 | 1 | 0.3 |
| CCCCCOC(=O)N1CCN(C(=O)[C@H](CCC(=O)O)NC(=O)c2nc(OCCCN3CCOCC3)cc(-c3ccccc3)n2)CC1 | > 340 | 11 nM | > 340 | 6.6 | 1.2 |
| CCCCCOC(=O)N1CCN(C(=O)[C@H](CCC(=O)O)NC(=O)c2cc(N3CCC(CN4CCCC4=O)CC3)nc(-c3ccccc3)n2)CC1 | > 340 | 0.99 nM | > 340 | 2 | 0.4 |
| CCCCCOC(=O)N1CCN(C(=O)[C@H](CCC(=O)O)NC(=O)c2cc(N3CCN(CC(=O)N(C)C)CC3)nc(-c3ccccc3)n2)CC1 | > 340 | 2.6 nM | > 340 | 0.5 | 0.1 |
| CCCCCOC(=O)N1CCN(C(=O)[C@H](CCC(=O)O)NC(=O)c2cc(OCC3CCNCC3)nc(-c3ccccc3)n2)CC1 | > 340 | 2.2 nM | > 340 | 1.7 | 0.3 |
| CCCCCOC(=O)N1CCN(C(=O)[C@H](CCC(=O)O)NC(=O)c2cc(NCCCN(C)C)nc(-c3ccccc3)n2)CC1 | > 340 | 4.8 nM | > 340 | 1.7 | 0.6 |
| CCCCCOC(=O)N1CCN(C(=O)[C@H](CCC(=O)O)NC(=O)c2cc(OCCCN3CCOCC3)nc(-c3ccccc3)n2)CC1 | > 340 | 2.8 nM | > 340 | 8.3 | 1.4 |
| CCCCCOC(=O)N1CCN(C(=O)[C@H](CCC(=O)O)NC(=O)c2cc(N3CCOCC3)nc(-c3ccccc3)n2)CC1 | > 340 | 1 nM | > 340 | 7.9 | 2 |
